Here are results for 24 compounds from ChEMBL document CHEMBL1799963, “Discovery of novel benzopyranyl tetracycles that act as inhibitors of osteoclastogenesis induced by receptor activator of NF-κB ligand” (J Med Chem, 2010).

Active and inactive are the calls of the source. No cut-off for these calls is given here.

Data set [1] relates to RAW264.7. The experiment in a line: Inhibition of RANKL-induced osteoclastogenesis in mouse RAW264.7 cells assessed as TRAP-positive cells at 10 uM after 1 hr by microplate reader assay. Format: functional. On the set-up: scale not given: the % may be the effect or the level left. The gist of the method: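 RAW264.7 plated at 1 10^3 cells/well in α-MEM/10% FBS with 100 ng/mL RANKL; compound (10 μM) or DMSO vehicle added after 24 h. On day 4, cells fixed (10% formalin 10 min, 95% ethanol 1 min). TRAP activity measured in 50 mM citrate pH 4.6 with 10 mM tartrate and 5 mM p-nitrophenylphosphate for 1 h, stopped with 0.1 N NaOH, A410. Triplicate; 100% = RANKL minus vehicle difference.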

Data set [2] can be described thus: Cytotoxicity against mouse RAW264.7 cells assessed as cell viability at 30 uM after day 4 by CCK-8 assay. It counts as cell-based. The following applies: read-out: Activity. Put shortly:
(§1)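 RAW264.7 cells exposed to compound at 30 μM final for 1 day or 4 days; viability read by CCK-8 assay.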

The nature of data set [3]: Cytotoxicity against mouse RAW264.7 cells assessed as cell viability at 30 uM after day 1 by CCK-8 assay. Format: cell-based. To be noted: read-out: Activity. The gist of the method: as §1
(Formazan colour is commonly taken as a measure of viable cells.)

A further data set deals with Macrophage. Description: Inhibition of RANKL-induced osteoclastogenesis in BALB/c mouse Bone marrow macrophages assessed as decrease in TRAP-positive cells after 1 hr by microplate reader assay. It counts as functional, cell-based. Put shortly:
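BALB/c femur/tibia monocytes grown 1 day with 10 ng/mL M-CSF, then nonadherent cells 3 days with 30 ng/mL M-CSF. Adherent BMMs plated at 3 10^5 cells/well with 100 ng/mL RANKL and 30 ng/mL M-CSF, then given compound dose series. TRAP activity read via p-nitrophenylphosphate hydrolysis (pH 4.6 citrate, tartrate, 1 h, A410). IC50 derived.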

The subject of data set [4] is RAW264.7. The experiment in a line: Inhibition of RANKL-induced osteoclastogenesis in mouse RAW264.7 cells assessed as decrease in TRAP-positive cells after 1 hr by microplate reader assay. The following applies: RAW264.7, 1 h. It counts as functional, cell-based. Put shortly: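 RAW264.7 in α-MEM/10% FBS plus 100 ng/mL RANKL; compound or DMSO vehicle added after 24 h, dose-dependent series. On day 4, cells fixed and TRAP activity read as p-nitrophenylphosphate (5 mM) hydrolysis in tartrate-containing citrate buffer pH 4.6, 1 h, NaOH stop, A410. IC50 derived; triplicate.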

The subject of data set [5] is RAW264.7. The experiment in a line: Inhibition of RANKL-induced ERK phosphorylation in mouse RAW264.7 cells at 10 uM by Western blot analysis. Format: cell-based. (In general: Immunoblotting shows a protein as a band on a membrane.)
The subject of data set [6] is RAW264.7. Description: Inhibition of c-Src mRNA expression in mouse RAW264.7 cells at 10 uM by RT-PCR analysis. Format: functional, cell-based.
In data set [7] the test system is RAW264.7. The experiment in a line: Downregulation of RANKL-induced c-fos mRNA expression in mouse RAW264.7 cells at 10 uM by RT-PCR analysis. Format: functional, cell-based.
In data set [8] the test system is RAW264.7. Description: Downregulation of RANKL-induced NFATc1 mRNA expression in mouse RAW264.7 cells at 10 uM by RT-PCR analysis. Format: functional, cell-based.
Data set [9] relates to RAW264.7. The experiment in a line: Inhibition of TRAP mRNA expression in mouse RAW264.7 cells at 10 uM by RT-PCR analysis. It counts as functional, cell-based.
Data set [10] concerns RAW264.7. The experiment in a line: Inhibition of MMP-7 mRNA expression in mouse RAW264.7 cells at 10 uM by RT-PCR analysis. It counts as functional, cell-based.
Data set [11] is described as follows: Inhibition of NFkappa signaling in mouse RAW264.7 cells assessed as reduction in RANKL-induced transcriptional activation on NF-kappaB at 10 uM by luciferase reporter gene assay. It counts as cell-based.
Data set [12] deals with RAW264.7. The experiment in a line: Downregulation of RANKL-induced fra2 mRNA expression in mouse RAW264.7 cells at 10 uM by RT-PCR analysis. Format: functional, cell-based.
A short description of data set [13]: Inhibition of NFkappa signaling in mouse RAW264.7 cells assessed as reduction in RANKL-induced transcriptional activation on NF-kappaB by luciferase reporter gene assay. It counts as cell-based. For orientation: A reporter such as luciferase makes a cellular process visible.

Turning to `CC1(C)Oc2cc(O)ccc2C2C1=CCn1c(=O)n(-c3ccc(Cl)cc3)c(=O)n12` (centres undefined), the Activity with RAW264.7 [1] is on record as 112%.

For `CC1(C)Oc2cc(O)ccc2C2C1=CCn1c(=O)n(-c3ccc(C(C)(C)C)cc3)c(=O)n12` (centres undefined), in the data set with RAW264.7 [1], the Activity was determined as 53%. For the same compound, the viability at 4 day, 30 µM in data set [2] came to 73.4%. For the same compound, the viability at 1 day, 30 µM in data set [3] was found to be 79.7%. Further, the IC50 (in general, the concentration that inhibits the measured activity by half) came to 6.77 µM in the data set on Macrophage and 6.94 µM with RAW264.7 [4].

`CC1(C)Oc2cc(O)ccc2C2C1=CCn1c(=O)n(-c3cccc([N+](=O)[O-])c3)c(=O)n12` (centres undefined): the Activity in the data set on RAW264.7 [1] is on record as 105%.

As for `CC(=O)N1CCC2(CC1)Oc1cc(O)ccc1C1C2=CCn2c(=O)n(-c3ccccc3)c(=O)n21` (centres undefined), in the data set on RAW264.7 [1], the Activity was determined as 113%.

As to `CC1(C)Oc2cc(O)ccc2C2C1=CCn1c(=O)n(C3CCCCC3)c(=O)n12` (centres undefined), the Activity with RAW264.7 [1] is listed as 113%.

On to `CC1(C)Oc2cc(O)ccc2C2C1=CCn1c(=O)n(-c3ccccc3I)c(=O)n12` (centres undefined), for which the Activity in the data set with RAW264.7 [1] is given as 101%.

With `COc1ccc(-n2c(=O)n3n(c2=O)C2C(=CC3)C(C)(C)Oc3cc(O)ccc32)cc1` (centres undefined), the Activity in the data set with RAW264.7 [1] is on record as 93%.

On to `CC1(C)Oc2ccccc2C2C1=CCn1c(=O)n(-c3ccccc3)c(=O)n12` (centres undefined), for which the inhibition entry in the data set with RAW264.7 [5], with RAW264.7 [6], in the data set with RAW264.7 [9] and with RAW264.7 [10] was “inactive” each time. Further, the Activity in the data set on RAW264.7 [1] is recorded as 104%. Further, the outcome with RAW264.7 [7], in the data set with RAW264.7 [8] and in the data set on RAW264.7 [12] was inactive. The inhibition result in data set [11] was “Active”.

In the case of `CC1(C)Oc2cc(O)ccc2C2C1=CCn1c(=O)n(Cc3ccccc3)c(=O)n12` (centres undefined), the Activity in the data set on RAW264.7 [1] was determined as 98%.

With `CC1(C)Oc2cc(O)ccc2C2C1=CCn1c(=O)n(-c3ccccc3Cl)c(=O)n12` (centres undefined), the Activity in the data set on RAW264.7 [1] worked out at 95%.

With `COc1ccc2c(c1)OC(C)(C)C1=CCn3c(=O)n(-c4ccccc4)c(=O)n3C12` (centres undefined), the Activity with RAW264.7 [1] came out at 108%.

`CC1(C)Oc2cc(O)ccc2C2C1=CCn1c(=O)n(-c3ccccc3)c(=O)n12` (centres undefined): the inhibition entry in the data set with RAW264.7 [5], with RAW264.7 [6], in the data set on RAW264.7 [9] and in the data set with RAW264.7 [10] was “Active” in each case. Moreover, the Activity with RAW264.7 [1] is given as 43%. For the same compound, the result in the data set with RAW264.7 [7], in the data set on RAW264.7 [8] and with RAW264.7 [12] was Active. In addition, in data set [2], the viability at 4 day, 30 µM worked out at 74%. Further, the viability at 1 day, 30 µM in data set [3] was found to be 85.9%. In addition, the IC50 in the data set with Macrophage was 6.13 µM; in the data set on RAW264.7 [4], 7.07 µM. Besides, the inhibition result in data set [13] was “Dose-dependent effect”.

For the compound `COc1cccc(-n2c(=O)n3n(c2=O)C2C(=CC3)C(C)(C)Oc3cc(O)ccc32)c1` (centres undefined), the Activity with RAW264.7 [1] amounted to 86%.

With `CC1(C)Oc2cc(O)ccc2C2C1=CCn1c(=O)n(-c3ccc(Br)cc3)c(=O)n12` (centres undefined), the Activity in the data set with RAW264.7 [1] is recorded as 83%.

Turning to `COc1ccc2c(c1)C1C(=CCn3c(=O)n(-c4ccccc4)c(=O)n31)C(C)(C)O2` (centres undefined), in the data set with RAW264.7 [1], the Activity is listed as 100%.

In the case of `Cn1c(=O)n2n(c1=O)C1C(=CC2)C(C)(C)Oc2cc(O)ccc21` (centres undefined), the Activity in the data set with RAW264.7 [1] was 95%.

For the compound `COc1ccc2c(c1O)OC(C)(C)C1=CCn3c(=O)n(-c4ccccc4)c(=O)n3C12` (centres undefined), the Activity in the data set with RAW264.7 [1] is given as 69%. Moreover, the IC50 in the data set on Macrophage was determined as 22.2 µM.

For `CC1(C)Oc2cc(F)ccc2C2C1=CCn1c(=O)n(-c3ccccc3)c(=O)n12` (centres undefined), the Activity with RAW264.7 [1] amounted to 121%.

On to `Cc1ccc(-n2c(=O)n3n(c2=O)C2C(=CC3)C(C)(C)Oc3cc(O)ccc32)cc1` (centres undefined), for which the inhibition result with RAW264.7 [5], in the data set on RAW264.7 [6], in the data set on RAW264.7 [9] and in the data set on RAW264.7 [10] was “Active” throughout. For the same compound, the Activity in the data set on RAW264.7 [1] stood at 50%. Besides, the result in the data set on RAW264.7 [7], in the data set on RAW264.7 [8] and in the data set with RAW264.7 [12] was Active. In addition, the viability at 4 day, 30 µM in data set [2] is 86.9%. Also, the viability at 1 day, 30 µM in data set [3] is 100%. Also, the IC50 worked out at 7.05 µM in the data set on Macrophage and 7.97 µM in the data set on RAW264.7 [4]. The inhibition entry in data set [13] was “Dose-dependent effect”.

Regarding `CNc1ccc2c(c1)OC(C)(C)C1=CCn3c(=O)n(-c4ccccc4)c(=O)n3C12` (centres undefined), in the data set on RAW264.7 [1], the Activity stood at 107%.

As to `COc1cc2c(cc1OC)C1C(=CCn3c(=O)n(-c4ccccc4)c(=O)n31)C(C)(C)O2` (centres undefined), the Activity in the data set with RAW264.7 [1] is listed as 99%.

Take `CCCN1CCC2(CC1)Oc1cc(O)ccc1C1C2=CCn2c(=O)n(-c3ccccc3)c(=O)n21` (centres undefined): the Activity with RAW264.7 [1] was determined as 99%.

On to `CC1(C)Oc2cc(O)ccc2C2C1=CCn1c(=O)n(-c3ccc(F)cc3)c(=O)n12` (centres undefined), for which, in the data set with RAW264.7 [1], the Activity came to 68%. In addition, the viability at 4 day, 30 µM in data set [2] turned out to be 80.7%. Further, the viability at 1 day, 30 µM in data set [3] is 99%. Also, the half-inhibitory concentration (IC50) in the data set with Macrophage was 11.9 µM; in the data set on RAW264.7 [4], 8.08 µM.

For `O=c1n(-c2ccccc2)c(=O)n2n1CC=C1C2c2ccc(O)cc2OC12CCCC2` (centres undefined), the Activity in the data set with RAW264.7 [1] is given as 30%. For the same compound, the viability at 4 day, 30 µM in data set [2] was 46%. In addition, the viability at 1 day, 30 µM in data set [3] was found to be 77.8%. Besides, the values for the IC50 in the data set on Macrophage and with RAW264.7 [4] were 6.05 µM and 5.09 µM, respectively.
